Screens as filed in PubChem.
This is a sample that favours compounds with a hit; in the whole collection about 3.1% have one here.
INS-1E GSIS act = GLuc luminescence reporter in INS-1E cells, primary screen for activators of glucose-dependent secretion of insulin | activation, % at 16.6 µM | 0.61% of 370,000 active | INS-1E GLuc reporter insulin secretion, 2-3 h;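 active = lowest replicate activation of at least 40%, so every replicate reaches that level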;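 also: 0% = median of neutral control wells and 100% = median of IBMX positive control wells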
miR-122 sensor = inhibitors of miR-122 in Huh7 cells | Huh7 miR-122 Renilla luciferase sensor, 48 h; neutral wells = 0, positive control = 100 | activation (reporter increase), % at 12.5 µM | 0.3% of 340,000 active;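 active = mean replicate activation score at least 90 and every replicate individually at or above 90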;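 also: higher luciferase means less miR-122 activity so hits act as miR-122 inhibitors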
F508del corr = correctors of CFTR F508del function in bronchial epithelial cells; CFBE cells, YFP halide quenching; stimulated with forskolin plus potentiator P3; % fluorescence drop versus neutral controls; activity (quench increase), % at 7.58 µM; 0.36% of 350,000 active;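 active = mean added fluorescence quench of at least 8% versus neutral control, with both replicates also reaching 8%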;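 also: cells transiently co-express mutant CFTR-F508del with the halide-sensitive YFP; corrector assay measuring rescue of mutant channel to the surface after 24 h compound exposure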
Cneo AK release = Cryptococcus neoformans lysis via adenylate kinase release. lysis activity, % at 15 µM. 0.2% of 360,000 active. AID 651654. C. neoformans lysis, adenylate kinase release luminescence, 4 h; normalised: neutral wells 0, clomiphene wells 100;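 active = mean lysis activity across replicates of at least 80%, whatever share of replicates individually reach that level; inactive = mean lysis activity below 80%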
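Assay system: C. neoformans cells. Amount: yeast cell density of 5 × 10^6 cells/mL. Technique: AK luminescence. Buffer or medium: YPD. Times: static 4 h at 37 °C with compound, 1 h detection. Dosing: single-point compound dose. Read-out: lysis from increased AK signal.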
Ecoli rRNA inh = inhibitors of bacterial rRNA selective over humanized ribosomes | E. coli WT GFP vs humanized-ribosome RFP mutants, fluorescence, 24 h; stronger effect = lower value; DMSO median 0, no signal -100 | GFP signal change (wild-type ribosome), % (test concentration not listed) | 1.6% of 350,000 active;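 active = significant combined selectivity score with lowered wild-type GFP, culture density cut under 30%, mutant RFP and density less affected; inactive = any of these conditions unmet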
HIV Env fusion = blocks HIV Env-driven cell-cell fusion. HeLa-JRFL Env/CEM21 cell fusion, luciferase. 1.1% of 360,000 active. inhibition, % at 12.3 µM. AID 651610;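 active = mean replicate inhibition score of at least 50 and every replicate individually at or above 50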;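 also: 0% = plate neutral controls and 100% = maraviroc near 300 nM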
* hit, by the source's call; / = no result shown; ! = not confirmed by another sample; [ ] = remark or other dose.

SMILES | INS-1E GSIS act | miR-122 sensor | F508del corr | Cneo AK release | Ecoli rRNA inh | HIV Env fusion
C[C@@H]1CN([C@H](C)CO)C(=O)c2cc(NC(=O)Nc3ccc4c(c3)OCO4)ccc2O[C@@H](C)CCCCO[C@H]1CN(C)C(=O)C1CCCCC1 | -4 | -9[16.7 µM] | 2 | 3 | -1 | 37[16.7 µM]
O=C(c1cccs1)N(Cc1ccccn1)Cc1ccco1 | 73* | 2 | / | 0 | / | -3
Cc1ccc(CNC(=O)CN2C(=O)NC3(CCCC3)C2=O)cc1 | -10 | 3 | 1 | / | 3 | -12
Cc1noc(C)c1COc1ccc(C(=O)N2CCN(S(=O)(=O)c3ccc(F)cc3)CC2)cc1 | -34 | / | 26* | 0 | 6 | 3
N#C[C@H]1[C@@H](c2ccccc2-c2cccc(F)c2)[C@@H](CO)N1C(=O)C1CCCCC1 | -8 | / | 2 | / | 1 | /
O=C(c1c[nH]c2ccccc12)C(O)C(c1ccccc1)N1CCOCC1 (stereo not given) | / | 32 | / | -3 | / | /
COC(=O)Nc1ccc(SCC(=O)c2ccccc2)cc1 | 0 | / | 3 | / | -25* | -3
C[C@H](CO)N1C[C@H](C)[C@H](CN(C)S(=O)(=O)c2cn(C)cn2)Oc2ncc(/C=C/c3ccccc3)cc2C1=O | -1 | 33[16.7 µM] | / | 97*! | -1 | 23[16.7 µM]
Cc1noc(C)c1NC(=O)Nc1ccc2c(c1)C(=O)N([C@H](C)CO)C[C@@H](C)[C@H](CN(C)Cc1ccc3c(c1)OCO3)OCCCC[C@H](C)O2 | 20 | 12[16.7 µM] | -2 | 3 | 0 | 1[16.7 µM]
Cn1ccsc1=NC(=O)c1ccc(Cl)cc1 | 22 | / | -2 | / | -27* | -19
CNC(=O)CSc1nc2cc(S(=O)(=O)Nc3ccccc3OC)ccc2o1 | 5 | / | -3 | -1 | -4 | 1
C1CCC(C(CC2CCCCN2)C2CCCCC2)CC1 (stereo not given) | 104* | -2 | 9.9*! | 14 | -57 | -7
S=C(NCCCn1ccnc1)Nc1ccc(Cl)cc1Cl | -2 | / | -1 | / | -23* | 5
COc1cc2c(cc1OC)/C(=C/c1ccc(Cl)cc1)C(=O)OC2 | 62* | / | / | -1 | / | 14
C[C@@H]1CCCCO[C@@H](CN(C)S(C)(=O)=O)[C@H](C)CN([C@H](C)CO)C(=O)c2cc(NS(C)(=O)=O)ccc2O1 | 6 | 10[16.7 µM] | 0 | 1 | 1 | 3[16.7 µM]
Cc1ccc(/C=N/NC(=O)c2ccc3ccccc3c2)s1 | 8 | -2 | 11* | 5 | -17 | -230
O=C(C1CCCC1)N1CCCCN2[C@H](CO)[C@@H](c3ccc(-c4cccc(F)c4)cc3)[C@H]2C1 | / | -26[16.7 µM] | -2 | 1 | / | /
O=C(CN1CCOCC1)NCC[C@@H]1CC[C@H](NS(=O)(=O)c2ccc(F)cc2)[C@@H](CO)O1 | 4 | 8[16.7 µM] | 1 | -21 | 4 | -3[16.7 µM]
CC(C)C(=O)NC(=S)Nc1ccc(S(=O)(=O)Nc2ccccc2)cc1 | -14 | 137* | / | 3 | / | -21
COc1ccc(C#Cc2c(-c3ccc(OC)cc3)oc3ccc(-c4ccc(OC)cc4)cc23)cc1 | 14 | / | 1 | 7 | 7 | -3
CN1C(=O)c2cc(NC(=O)c3cnccn3)ccc2OC[C@H]2O[C@@H](CC(=O)NC3CCC3)CC[C@@H]21 | -1 | -22[16.7 µM] | 2 | -5 | -1 | /
COc1cc(OC)c(N(C)S(=O)(=O)c2cccc(C(=O)NC3=NCCS3)c2)cc1Cl | 8 | 46 | -2 | -1 | -23* | 10
CCCC(=O)Nc1ccc2c(c1)OC[C@@H](C)N(C(=O)CN(C)C)C[C@H](C)[C@@H](OC)CN(C)C2=O | 6 | / | -1 | -2 | 4 | 59*[16.7 µM]
C[C@@H]1CN([C@@H](C)CO)C(=O)c2ccccc2-c2ccccc2CO[C@@H]1CN(C)Cc1ccc(F)cc1 | -16 | / | / | / | -2 | /
CN1CCN(C(=O)C[C@H]2CC[C@H]3[C@@H](COC[C@@H](O)CN3Cc3ccc(Oc4ccccc4)cc3)O2)CC1 | 4 | -9[16.7 µM] | -4 | 1 | -2 | /
SMILES | INS-1E GSIS act | miR-122 sensor | F508del corr | Cneo AK release | Ecoli rRNA inh | HIV Env fusion
C[C@H](CO)N1C[C@H](C)[C@H](CN(C)Cc2ccc(C(=O)Nc3ccccc3N)cc2)Oc2ccc(NS(=O)(=O)c3ccccc3)cc2CC1=O | 7 | 145*[16.7 µM] | 1 | -2 | -3 | -41[16.7 µM]
NC(CCc1ccccc1)c1csc(NC(=O)Nc2ccccc2Oc2ccccc2)n1 (stereo not given) | -6 | / | 4 | 2 | -28 | 90*
C[C@H]1CN([C@@H](C)CO)C(=O)Cc2cc(N(C)C)ccc2O[C@@H]1CN(C)C(=O)Nc1ccc(C(F)(F)F)cc1 | -12 | 0[16.7 µM] | -1 | 142* | 1 | 13[16.7 µM]
CC=Cc1ccc2n(c1=O)C[C@@H]1[C@@H](CO)[C@H](C(=O)NCC3CC3)N(CCC(F)(F)F)[C@H]21 (mixture of isomers) | 19 | 6[16.7 µM] | -1 | 1 | -3 | /
C=C[C@@H](COC(C)=O)N(C(=O)OC(C)(C)C)S(=O)(=O)c1ccc(Br)cc1 | / | / | 2 | 4 | / | 2[16.7 µM]
Cc1ccc(C)c(NC2=C(Cl)C(=O)OC2OC(=O)c2ccco2)c1 (stereo not given) | -7 | -6 | 0 | -2 | -28* | /
Cc1occc1C(=O)NNC(=S)Nc1cccc([N+](=O)[O-])c1 | -4 | / | / | 1 | -19* | /
O=C(C[C@@H]1CC[C@@H]2[C@H](COC[C@H](O)CN2S(=O)(=O)c2cccc(Cl)c2)O1)N1CCCCC1 | 7 | -3[16.7 µM] | 1 | 1 | -1 | -6[16.7 µM]
CO[C@@H]1CN(C)C(=O)c2cc(NC(=O)C3CCCC3)ccc2OC[C@H](C)NC[C@@H]1C | 9 | -4[16.7 µM] | -2 | -1 | 3 | /
C[C@H](CO)N1C[C@H](C)[C@@H](CN(C)S(=O)(=O)c2ccc(F)cc2)Oc2ccc(NC(=O)CCCN(C)C)cc2C1=O | -10 | 3[16.7 µM] | 0 | 0 | 2 | /
O=C(CNC(=S)N(Cc1ccccc1)Cc1ccccc1F)NCc1ccccc1 | -47 | / | 2 | / | -29 | 9
COCCNC(=S)Nc1ccc(Cl)c(Cl)c1 | 9 | / | / | / | 5 | -8
Cc1onc(-c2ccccc2Cl)c1C(=O)Nc1cccc2cccnc12 | 14 | -11 | / | -7 | / | /
CC(C)NC(=O)N(C)C[C@H]1OCCCC[C@@H](C)Oc2ccc(NC(=O)c3ccccc3)cc2C(=O)N([C@H](C)CO)C[C@H]1C | 7 | -5[16.7 µM] | 0 | -1 | -3 | 3[16.7 µM]
O=C(CSc1nc2ccccc2c(=O)n1-c1ccccc1)NCc1ccc2c(c1)OCO2 | 110* | 1 | / | 0 | / | 80*
O=C(N/N=C/c1cn(Cc2cccc(F)c2)c2ccccc12)c1cc(O)cc(O)c1 | 53 | / | 6 | -3 | -24* | /
CCCC(=O)Nc1ccc2c(c1)OC[C@@H](C)NC[C@H](C)[C@H](OC)CN(C)C2=O | -2 | / | 1 | 1 | 1 | -11[16.7 µM]
CCCCOC(=O)c1cc(=O)[nH]c2ccccc12 | 58* | 1 | -5 | / | -8 | /
O=C(Nc1nnc(-c2ccc(F)cc2)s1)Nc1ccccc1F | 14 | 2 | 1 | 0 | 19 | -20
C(=N\N1CCN(Cc2cccc3ccccc23)CC1)/c1cccnc1 | -6 | / | -4 | / | -30* | /
